This note sets out measurements from PMC2943143 (Biochemical pharmacology, 2010).

The assay relates to calf thymus double-stranded DNA (dsDNA). Put plainly: Thermal transition of DNA. Format: binding. Conditions: 15 μM compound, calf thymus dsDNA 6 μg/ml, pH 7.0. A digest of the protocol: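 Calf thymus dsDNA (6 μg/ml) in 0.1 M sodium phosphate pH 7.0 with 1% DMSO was tested with or without test compound, with ethidium bromide as intercalator control. Samples were equilibrated at 78 °C for 10 min, then raised 1 °C every 2 min. Absorbance was recorded on a spectrophotometer with a thermoelectric cell holder, and compound-only absorbance was subtracted to give Tm.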

For the compound `CC[n+]1c(-c2ccccc2)c2cc(N)ccc2c2ccc(N)cc21` [ethidium bromide, reference compound], the “effect on melting temperature (Tm) / thermal transition of dsDNA” value is listed as “clear shift of thermal transition”.
